Active and inactive are the calls of the source. The calls are words filed in the database; no cut-off is given here.
Columns and labels:
LNCaP C4-2 [1] = assay: Cytotoxicity against human C4-2 cells assessed as reduction in cell viability measured after 72 hrs by methylene blue staining based assay; assay type: functional; conditions: LNCaP C4-2, 72 h
In short: (§1)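 Methylene blue survival assay. Prostate cancer cells in RPMI with 10% FBS were seeded at 2000–3500 cells/well and exposed to a concentration series for 72 h. Cells were then methanol-fixed, stained with 1% methylene blue in 10 mM borate for 1 h, washed, and the dye dissolved in ethanol/0.1 M HCl (1:1). OD650nm was read. IC50 came from fitted dose–response curves; three independent experiments.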

PC-3 [2] = assay: Cytotoxicity against human PC3 cells assessed as reduction in cell viability measured after 72 hrs by methylene blue staining based assay; assay type: functional; conditions: PC-3, 72 h; in short: as §1
LNCaP C4-2 [3] = assay: Down regulation of XIAP expression in human C4-2 cells by Western blot analysis; assay type: functional, cell-based
LNCaP C4-2 [4] = assay: Down regulation of survivin expression in human C4-2 cells by Western blot analysis; assay type: functional, cell-based
PC-3 [5] = assay: Down regulation of survivin expression in human PC3 cells by Western blot analysis; assay type: functional, cell-based
Homo sapiens = species on record: Homo sapiens; assay: Inhibition of p53-large T antigen (unknown origin) dimerization assessed as reduction in SEAP reporter expression measured after 24 hrs by mammalian two hybrid assay
In short: (§2)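 Mammalian two-hybrid assay in DU145 cells seeded at 1 × 10^5/well, cultured 24 h, then transfected with GAL4-DBD (pBIND) and VP16 (pACT) fusions plus pGSEAP reporter and a firefly luciferase plasmid. Survivin–survivin or p53–large T antigen pairs were used; vector served as control. Two days later, cells were treated for 24 h. SEAP was measured by chemiluminescence and normalized using luciferase for transfection efficiency.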

DU-145 = assay: Effect on basal SEAP reporter activity in human DU145 cells measured after 24 hrs by mammalian two hybrid assay; assay type: ADME, cell-based; conditions: du-145, 24 h; in short: as §2
LNCaP C4-2 [6] = assay: Cytotoxicity against human C4-2 cells transfected with pcDNA3.1 assessed as reduction in cell viability measured after 72 hrs by methylene blue staining based assay; assay type: functional; conditions: LNCaP C4-2, 72 h; in short: as §1
LNCaP C4-2 [7] = assay: Cytotoxicity against human C4-2 cells transfected with HA-tagged survivin assessed as reduction in cell viability measured after 72 hrs by methylene blue staining based assay; assay type: functional; conditions: LNCaP C4-2, 72 h
PC-3 [8] = assay: Down regulation of XIAP expression in human PC3 cells by Western blot analysis; assay type: functional, cell-based
LNCaP C4-2 [9] = assay: Down regulation of CIAP1 expression in human C4-2 cells by Western blot analysis; assay type: functional, cell-based
PC-3 [10] = assay: Down regulation of CIAP1 expression in human PC3 cells by Western blot analysis; assay type: functional, cell-based
LNCaP C4-2 [11] = assay: Down regulation of CIAP2 expression in human C4-2 cells by Western blot analysis; assay type: functional, cell-based
PC-3 [12] = assay: Down regulation of CIAP2 expression in human PC3 cells by Western blot analysis; assay type: functional, cell-based
[13] = biological target: Baculoviral IAP repeat-containing protein 5 (Homo sapiens) (UniProt O15392); assay: Inhibition of survivin homodimerization in human C4-2 cells assessed as increase in survivin degradation by measuring survivin half life at 10 uM incubated up to 6 hrs in presence of cycloheximide by Western blot analysis (reference value: 2.2 hrs); assay type: cell-based; conditions: LNCaP C4-2
In short: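 C4-2 or PC-3 cells were pretreated with 10 μM cycloheximide for 1 h, then chased with or without 10 μM compound, or with DMSO, for 0–6 h. Remaining survivin was measured by Western blot with actin as loading control. Band densities were quantified from three independent experiments to derive half-life.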

[14] = biological target: Baculoviral IAP repeat-containing protein 5 (Homo sapiens) (UniProt O15392); assay: Inhibition of survivin homodimerization in human C4-2 cells assessed as increase in survivin degradation in presence of proteasome inhibitor MG132 by Western blot analysis; assay type: cell-based; conditions: LNCaP C4-2
In short: (§3)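 Cells were pretreated for 1 h with proteasome inhibitor MG132 or bortezomib before compound treatment. Survivin was then assessed by Western blot with actin loading control, quantified from three independent experiments.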

[15] = biological target: Baculoviral IAP repeat-containing protein 5 (Homo sapiens) (UniProt O15392); assay: Inhibition of survivin homodimerization in human C4-2 cells assessed as increase in survivin degradation in presence of proteasome inhibitor bortezomib by Western blot analysis; assay type: cell-based; conditions: LNCaP C4-2; in short: as §3
LNCaP C4-2 [16] = assay: Induction of apoptosis in human C4-2 cells assessed as increase in cleavage of caspase-3 by Western blot analysis; assay type: functional, cell-based
In short: (§4)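 C4-2 or PC-3 cells were treated at a range of concentrations, and cleaved caspase 3 was measured by Western blot. Quantification was from three independent experiments.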

PC-3 [17] = assay: Induction of apoptosis in human PC3 cells assessed as increase in cleavage of caspase-3 by Western blot analysis; assay type: functional, cell-based; in short: as §4
LNCaP C4-2 [18] = assay: Induction of apoptosis in human C4-2 cells at 3 uM measured after 48 hrs by Annexin V-FITC/propidium iodide staining based flow cytometry relative to control; assay type: functional
In short: (§5)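 C4-2 or PC-3 cells were treated with 3 μM compound or DMSO for 48 h, harvested, washed, and stained with annexin V-FITC and propidium iodide. Apoptosis was analysed by flow cytometry with excitation at 488 […]; three independent experiments.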

PC-3 [19] = assay: Induction of apoptosis in human PC3 cells at 3 uM measured after 48 hrs by Annexin V-FITC/propidium iodide staining based flow cytometry relative to control; assay type: functional; in short: as §5
PC-3 [20] = assay: Antitumor activity against human PC3 cells xenografted in NSG mouse assessed as suppression of tumor growth at 100 mg/kg, po administered via gavage every other day for 10 times and measured every 2 days during compound dosing; assay type: functional, organism-based
In short: (§6)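 PC-3 cells (3 × 10^6, in media) implanted in hind flanks of 6-week-old male NSG mice. Once tumors reached ~100 mm3, mice were randomized into two groups of 5. Vehicle (90% corn oil/10% DMSO) or 100 mg/kg was given by oral gavage every other day for ten doses. Body weight and tumor size were measured every 2 days. At sacrifice, tumors were excised for survivin Western blot and staining, and major organs were wet-weighed.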

[21] = Toxicity in NSG mouse xenografted in human PC3 cells assessed as effect on body weight at 100 mg/kg, po administered via gavage every other day for 10 times and measured every 2 days during compound dosing; assay type: organism-based, PC-3; conditions: in vivo, 48 h; in short: as §6
[22] = Toxicity in NSG mouse xenografted in human PC3 cells assessed as effect on heart weight at 100 mg/kg, po administered via gavage every other day for 10 times and measured post last dose; assay type: organism-based, PC-3; conditions: in vivo; in short: as §6
[23] = Toxicity in NSG mouse xenografted in human PC3 cells assessed as effect on liver weight at 100 mg/kg, po administered via gavage every other day for 10 times and measured post last dose; assay type: organism-based, PC-3; conditions: in vivo; in short: as §6
[24] = Toxicity in NSG mouse xenografted in human PC3 cells assessed as effect on kidney weight at 100 mg/kg, po administered via gavage every other day for 10 times and measured post last dose; assay type: organism-based, PC-3; conditions: in vivo; in short: as §6
[25] = Toxicity in NSG mouse xenografted in human PC3 cells assessed as effect on lung weight at 100 mg/kg, po administered via gavage every other day for 10 times and measured post last dose; assay type: organism-based, PC-3; conditions: in vivo; in short: as §6
[26] = Toxicity in NSG mouse xenografted in human PC3 cells assessed as effect on stomach weight at 100 mg/kg, po administered via gavage every other day for 10 times and measured post last dose; assay type: organism-based, PC-3; conditions: in vivo; in short: as §6
PC-3 [27] = assay: Antitumor activity against human PC3 cells xenografted in NSG mouse assessed as reduction in tumor size at 100 mg/kg, po administered via gavage every other day for 10 times and measured post last dose; assay type: functional, organism-based; in short: as §6
PC-3 [28] = assay: Antitumor activity against human PC3 cells xenografted in NSG mouse assessed as change in tumor color at 100 mg/kg, po administered via gavage every other day for 10 times and measured post last dose; assay type: functional, organism-based; in short: as §6
[29] = biological target: Baculoviral IAP repeat-containing protein 5 (Homo sapiens) (UniProt O15392); assay: In vivo inhibition of survivin in NSG mouse xenografted in human PC3 cells assessed as reduction in survivin expression at 100 mg/kg, po administered via gavage every other day for 10 times and measured post last dose by Western blot analysis; assay type: functional, organism-based; conditions: PC-3; in short: as §6
[30] = biological target: Baculoviral IAP repeat-containing protein 5 (Homo sapiens) (UniProt O15392); assay: In vivo inhibition of survivin in NSG mouse xenografted in human PC3 cells assessed as reduction in survivin expression at 100 mg/kg, po administered via gavage every other day for 10 times and measured post last dose by immunofluorescence analysis; assay type: functional, organism-based; conditions: PC-3; in short: as §6
[31] = Solubility of the compound in corn oil; assay type: physicochemical
[32] = biological target: Baculoviral IAP repeat-containing protein 5 (Homo sapiens) (UniProt O15392); assay: Inhibition of survivin homodimerization in human PC3 cells assessed as increase in survivin degradation by measuring survivin half life at 10 uM incubated up to 6 hrs in presence of cycloheximide by Western blot analysis (reference value: 2.3 hrs); conditions: PC-3
PC-3 [33] = assay: Cytotoxicity against human PC3 cells assessed as reduction in cell viability by MTT assay; assay type: functional, cell-based

Sequence of Baculoviral IAP repeat-containing protein 5 (Homo sapiens) (O15392 whole entry): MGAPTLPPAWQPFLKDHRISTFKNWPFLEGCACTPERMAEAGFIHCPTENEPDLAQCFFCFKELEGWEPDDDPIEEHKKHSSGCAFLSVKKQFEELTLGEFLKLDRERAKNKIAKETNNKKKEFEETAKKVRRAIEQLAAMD

CC(C)(C)c1ccc(Nc2nc3ccccc3nc2Nc2ccc(C(C)(C)C)cc2)cc1
IC50 (LNCaP C4-2 [1]): 18.6 µM
IC50 (PC-3 [2]): 18.2 µM

Fc1ccc(Nc2nc3ccccc3nc2Nc2ccc(F)cc2)cc1
Activity (LNCaP C4-2 [3]): inactive
Activity (LNCaP C4-2 [4]): Active
Activity (PC-3 [5]): Active
IC50 (LNCaP C4-2 [1]): 3.1 µM
IC50 (PC-3 [2]): 4.8 µM
inhibition (Homo sapiens): inactive
Activity (DU-145): Non-Toxic
IC50 (LNCaP C4-2 [6]): 2 µM
IC50 (LNCaP C4-2 [7]): 7 µM
Activity (PC-3 [8]): inactive
Activity (LNCaP C4-2 [9]): inactive
Activity (PC-3 [10]): inactive
Activity (LNCaP C4-2 [11]): inactive
Activity (PC-3 [12]): inactive
T1/2 [13]: 50 min
inhibition [14]: inactive
inhibition [15]: inactive
Activity (LNCaP C4-2 [16]): Dose-dependent effect
Activity (PC-3 [17]): Dose-dependent effect
Activity (LNCaP C4-2 [18]): 48%
Activity (PC-3 [19]): 39%
Activity (PC-3 [20]): Active
Activity [21]: Non-Toxic
Activity [22]: Non-Toxic
Activity [23]: Non-Toxic
Activity [24]: Non-Toxic
Activity [25]: Non-Toxic
Activity [26]: Non-Toxic
Activity (PC-3 [27]): Active
Activity (PC-3 [28]): Active
inhibition [29]: Active
inhibition [30]: Active
solubility [31]: Soluble
T1/2 [32]: 25 min

O=C1N=c2ccc(Nc3nc4nonc4nc3N/N=C/c3ccccc3OCc3ccc(Cl)cc3Cl)cc2=N1
IC50 (PC-3 [33]): 60.3 µM

Cc1cccc(Nc2nc3nonc3nc2N/N=C/c2cc3c(cc2[N+](=O)[O-])OCO3)c1C
IC50 (PC-3 [33]): 2.6 µM

Cc1ccc(-c2ccc(/C=N/Nc3nc4nonc4nc3Nc3ccc(Br)cc3)o2)cc1Cl
IC50 (PC-3 [33]): 3.3 µM

O=C(Nc1nc2ccccc2nc1Nc1ccc(F)cc1)c1ccccc1
IC50 (LNCaP C4-2 [1]): 12.7 µM
IC50 (PC-3 [2]): 19.7 µM

Cc1cccc(Nc2nc3ccccc3nc2Nc2cccc(C)c2C)c1C
IC50 (LNCaP C4-2 [1]): 17.6 µM
IC50 (PC-3 [2]): 24.8 µM

O=C(Nc1nc2ccccc2nc1Nc1ccc(F)cc1)c1ccc2c(c1)OCO2
IC50 (LNCaP C4-2 [1]): 14.3 µM
IC50 (PC-3 [2]): 20.7 µM

Cc1cccc(Nc2nc3nonc3nc2N/N=C/c2ccc(-c3ccc(Cl)c([N+](=O)[O-])c3)o2)c1C
IC50 (PC-3 [33]): 7.2 µM

Cc1cccc(Nc2nc3nonc3nc2N/N=C/c2ccc(-c3cccc(C(=O)O)c3)o2)c1C
IC50 (LNCaP C4-2 [1]): 9.1 µM
IC50 (PC-3 [2]): 8.1 µM

CCOC(=O)c1ccc(Nc2nc3nonc3nc2N/N=C/c2c[nH]nc2-c2ccccc2)cc1
IC50 (PC-3 [33]): 3.5 µM
